Legend:
Monoamine oxidase [1] = molecular target: T1, Monoamine oxidase (Mus musculus, UniProt Q8BW75+Q64133); test: Inhibitory activity of Monoamine oxidase at mouse forebrain homogenate by displacing [14C]PEA (phenethylamine); assay type: tissue-based
T1 sequence (Q8BW75 whole entry): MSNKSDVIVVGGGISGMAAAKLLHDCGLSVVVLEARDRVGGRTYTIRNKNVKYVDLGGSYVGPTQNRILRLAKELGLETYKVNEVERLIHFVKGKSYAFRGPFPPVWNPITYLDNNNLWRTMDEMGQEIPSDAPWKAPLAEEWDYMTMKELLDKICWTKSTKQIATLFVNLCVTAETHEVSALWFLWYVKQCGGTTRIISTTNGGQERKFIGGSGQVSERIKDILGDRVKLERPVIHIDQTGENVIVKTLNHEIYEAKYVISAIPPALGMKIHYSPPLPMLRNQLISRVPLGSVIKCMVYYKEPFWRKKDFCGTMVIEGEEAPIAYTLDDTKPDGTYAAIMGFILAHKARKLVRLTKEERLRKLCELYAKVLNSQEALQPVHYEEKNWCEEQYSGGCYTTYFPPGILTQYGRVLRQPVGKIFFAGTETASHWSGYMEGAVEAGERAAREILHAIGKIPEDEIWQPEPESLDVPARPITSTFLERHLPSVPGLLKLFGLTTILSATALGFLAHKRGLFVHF
T1 sequence (Q64133 whole entry): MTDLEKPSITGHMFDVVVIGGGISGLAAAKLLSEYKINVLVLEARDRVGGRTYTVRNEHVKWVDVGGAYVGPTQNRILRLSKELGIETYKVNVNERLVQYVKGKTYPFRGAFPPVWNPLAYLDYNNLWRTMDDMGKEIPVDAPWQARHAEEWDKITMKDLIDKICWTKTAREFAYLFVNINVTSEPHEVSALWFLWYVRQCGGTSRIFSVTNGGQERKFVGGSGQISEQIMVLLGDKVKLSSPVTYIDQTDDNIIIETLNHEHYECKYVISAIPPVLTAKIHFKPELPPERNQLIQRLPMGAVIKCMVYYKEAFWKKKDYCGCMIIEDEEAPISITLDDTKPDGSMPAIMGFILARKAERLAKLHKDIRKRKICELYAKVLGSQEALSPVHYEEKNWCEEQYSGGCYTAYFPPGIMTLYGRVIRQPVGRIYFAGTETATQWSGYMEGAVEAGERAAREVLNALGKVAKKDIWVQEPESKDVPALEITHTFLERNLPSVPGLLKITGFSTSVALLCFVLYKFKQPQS
Procedure, shortened: (§1)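 Male NMRI mice (18–22 g) dosed ip (0.2 mL/20 g) and killed 1 h later, five per dose. Forebrain was homogenized in 10 vol ice-cold 0.1 M sodium phosphate, pH 7.4, and incubated 10 min at 37 °C with 10 μM [14C]PEA plus 10 μM [3H]5-HT. Acid metabolites were extracted into ethyl acetate and 3H/14C counted in separate channels.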

Mus musculus [2] = test: Lowest dose potentiating the awakening effect of phenethylamine (10 mg/kg, subcutaneous) in mice pretreated with reserpine
Monoamine oxidase [3] = molecular target: T1, Monoamine oxidase; test: Inhibitory activity of Monoamine oxidase at mouse forebrain homogenate by displacing [14C]5-HT (serotonin); assay type: tissue-based; conditions: in the assay text read “[3H]5-HT” for “[14C]5-HT”; procedure, shortened: as §1
Mus musculus [4] = test: Lowest dose potentiating the awakening effect of phenethylamine (10 mg/kg, subcutaneous) in mice pretreated with reserpine; assay type: functional
Procedure, shortened: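 Mice were pretreated with reserpine 5 mg/kg sc 18 h beforehand. Test compound was given ip 1 h before PEA hydrochloride 10 mg/kg sc.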

Monoamine oxidase [5] = molecular target: T1, Monoamine oxidase; test: Inhibitory activity of Monoamine oxidase at mouse forebrain homogenate by displacing [14C]PEA; assay type: tissue-based; procedure, shortened: as §1
Monoamine oxidase [6] = molecular target: T1, Monoamine oxidase; test: Inhibitory activity of Monoamine oxidase at mouse forebrain homogenate by displacing [14C]5-HT; assay type: tissue-based; procedure, shortened: as §1
Monoamine oxidase [7] = molecular target: T2, Monoamine oxidase (Rattus norvegicus, UniProt P19643+P21396); test: In vitro inhibition of Monoamine oxidase at rat hyphalamic mitochondrial PEA by displacing 2.5 uM of [14C]PEA.; assay type: protein assay
T2 sequence (P19643 whole entry): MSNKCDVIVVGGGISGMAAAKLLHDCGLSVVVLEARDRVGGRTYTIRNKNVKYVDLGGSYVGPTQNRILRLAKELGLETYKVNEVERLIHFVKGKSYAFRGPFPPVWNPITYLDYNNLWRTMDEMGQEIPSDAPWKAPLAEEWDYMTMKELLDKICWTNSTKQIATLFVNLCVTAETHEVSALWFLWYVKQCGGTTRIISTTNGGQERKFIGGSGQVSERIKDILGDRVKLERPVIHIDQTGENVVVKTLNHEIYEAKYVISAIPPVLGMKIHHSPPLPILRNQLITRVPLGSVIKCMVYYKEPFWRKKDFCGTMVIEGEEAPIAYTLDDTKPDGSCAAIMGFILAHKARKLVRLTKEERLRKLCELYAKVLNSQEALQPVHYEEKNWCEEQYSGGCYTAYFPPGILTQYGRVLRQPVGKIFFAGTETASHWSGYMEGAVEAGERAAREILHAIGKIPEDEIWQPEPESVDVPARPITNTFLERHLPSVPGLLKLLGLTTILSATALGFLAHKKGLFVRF
T2 sequence (P21396 whole entry): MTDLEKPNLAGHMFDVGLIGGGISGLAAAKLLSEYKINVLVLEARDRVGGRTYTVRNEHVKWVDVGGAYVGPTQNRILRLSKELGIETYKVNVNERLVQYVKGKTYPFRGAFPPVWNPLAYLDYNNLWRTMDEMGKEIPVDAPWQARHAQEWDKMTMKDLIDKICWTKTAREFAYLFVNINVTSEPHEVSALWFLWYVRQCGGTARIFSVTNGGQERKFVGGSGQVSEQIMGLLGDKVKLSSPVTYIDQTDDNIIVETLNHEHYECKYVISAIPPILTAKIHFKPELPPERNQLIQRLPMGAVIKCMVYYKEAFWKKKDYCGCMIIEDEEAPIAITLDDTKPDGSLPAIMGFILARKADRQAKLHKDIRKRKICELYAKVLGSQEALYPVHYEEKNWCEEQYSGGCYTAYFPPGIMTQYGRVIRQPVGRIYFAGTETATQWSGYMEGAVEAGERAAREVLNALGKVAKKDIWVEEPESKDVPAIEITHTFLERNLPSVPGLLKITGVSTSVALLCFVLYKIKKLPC

Monoamine oxidase [8] = molecular target: T2, Monoamine oxidase; test: In vitro inhibition of Monoamine oxidase at rat hyphalamic mitochondrial 5-HT by displacing 2.5 uM of [14C]5-HT.; assay type: protein assay
Mus musculus [9] = test: Compound was injected ip 1 hr prior to 90 mg/kg iv of […] evaluation of head twitches in mice; assay type: functional
Procedure, shortened: (§2)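 Test compound given ip 1 h before iv dl-5-HTP, 90 mg/kg, in mice. The 5-HTP syndrome was scored per Ross et al. for head twitches, tremor and abduction. Values are ED50 in μmol/kg ip.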

Mus musculus [10] = test: Compound was injected ip 1 hr prior to 90 mg/kg iv of […] evaluation of tremor in mice; assay type: functional; procedure, shortened: as §2
Mus musculus [11] = test: Compound was injected ip 1 hr prior to 90 mg/kg iv of […] evaluation of abduction in mice; assay type: functional; procedure, shortened: as §2

Compound	ED50 (Monoamine oxidase [1]) [µM/kg]	Potentiation (Mus musculus [2]) [µM/kg]	ED50 (Monoamine oxidase [3]) [µM/kg]	Potentiation (Mus musculus [4]) [µM/kg]	ED50 (Monoamine oxidase [5]) [µM/kg]	ED50 (Monoamine oxidase [6]) [µM/kg]	IC50 (Monoamine oxidase [7]) [µM]	IC50 (Monoamine oxidase [8]) [µM]	ED50 (Mus musculus [9]) [µmol/kg]	ED50 (Mus musculus [10]) [µmol/kg]	ED50 (Mus musculus [11]) [µmol/kg]
C#CCN(C)CCCOc1ccc(Cl)cc1Cl [CLORGILINE]	> 65	>65	2.6								
C#CCN(C)[C@H](C)Cc1ccccc1 [SELEGILINE]				5	2	> 89					
C=C=CCN(C)C1CCc2ccccc21 (centres undefined)				9	1.7	35	0.36	1.8			
C=C=CCN(C)CCCOc1ccc(Cl)cc1Cl				60	33	6	4.6	0.004	1.7	5.1	5.4
C=C=CCNCc1ccccc1				26	6	> 51	0.15	1.8			
CC=C=CCN(C)Cc1ccccc1.O=C(O)C(=O)O (stereo in doubt; (S)(+)2)				>72	54	> 72	50	51			
CC=C=CCN(C)Cc1ccccc1.O=C(O)C(=O)O (stereo in doubt; (R)(-)2)				72	20	> 36	2.3	17			
C=C=C(CNC)Cc1ccccc1				76	11	> 38	0.44	6.2			
CC=C=CCN(C)Cc1ccccc1					36	> 72	15	29			
C=C=CCN1CCc2ccccc2C1				>90	> 90	> 90	4.3	7			
C=C=C(CN)Cc1ccc(C)cc1				>38	23	> 38	0.36	1.1			
C=C=C(Cc1ccccc1)CN(C)C				> 72	54	> 72	> 100	25			
C=C=CCN(C)C(C)Cc1ccccc1 (centres undefined)				34	52	> 69	4.7	0.8			
C=C=C(CN)Cc1ccc(OC)cc1				36	16	39	0.58	0.7			
C=C=CC(C)N(C)Cc1ccccc1 (centres undefined)							> 100	43			
C=C=C(CN)Cc1ccc(Cl)cc1				35	7	18	0.04	0.26			
C=C=C(CN)Cc1ccccc1				51	12	> 26	0.14	20			
C=C=C(CN)c1ccccc1				>79	8	> 39	0.24	7.2			
C=C=CCN(C)Cc1ccccc1					17	> 48	0.17	8.2			
